Experimental data reported in ChEMBL document CHEMBL4373686, “Methyl sulfonamide substituents improve the pharmacokinetic properties of bicyclic 2-pyridone based Chlamydia trachomatis inhibitors” (Medchemcomm, 2019).

What follows are molecules tested on HeLa 229 (assay: Cytotoxicity against human HeLa 229 cells assessed as cell viability at 10 uM after 48 hrs resazurin dye based fluorescence method relative to control). Conditions: hela 229, 48 h.
Procedure, shortened: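 HeLa cells in colorless DMEM with 10% FBS, compound in 0.5% DMSO for 48 h; resazurin added, 3 h at 37 °C, 5% CO2, dark; fluorescence ex 535/em 595 nm; triplicate wells as percent of DMSO control.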
In the case of COc1c(Cc2cccc3ccccc23)cc(=O)n2c1SCC2C(=O)Nc1ccc(C)cc1 (racemic), the Activity is reported as 89%. In the case of Cc1cccc(NC(=O)C2CSc3c(NS(C)(=O)=O)c(Cc4cccc5ccccc45)cc(=O)n32)c1 (racemic), the Activity is reported as 92%. CC(C)Nc1c(Cc2cccc3ccccc23)cc(=O)n2c1SCC2C(=O)Nc1ccccc1 (racemic) showed an Activity of 91%. COc1c(Cc2cccc(C)c2C)c(N)c(=O)n2c1SCC2C(=O)Nc1cc(C)cc(F)c1 (racemic) gave an Activity of 92%. O=C(Nc1ccccc1)C1CSc2c(O)c(Cc3cccc4ccccc34)cc(=O)n21 (racemic) was tested, and the Activity was 93%. Molecule COc1c(Cc2cccc3ccccc23)cc(=O)n2c1SCC2C(=O)Nc1ccccc1 (racemic) has an Activity of 91%. For COc1c(Cc2cccc(C)c2C)c(N)c(=O)n2c1SCC2c1nc(-c2ccccc2)no1 (racemic), the Activity was 94%. Cc1cc(F)cc(NC(=O)C2CSc3c(NS(C)(=O)=O)c(Cc4cccc5ccccc45)cc(=O)n32)c1 (racemic) showed an Activity of 91%. COc1c(Cc2cccc(C)c2C)cc(=O)n2c1SCC2C(=O)Nc1ccccc1 (racemic) was tested, and the Activity was 89%. For COc1c(Cc2cccc(C)c2C)c(N)c(=O)n2c1SCC2C(=O)Nc1ccccc1 (racemic), the Activity was 94%. COc1c(Cc2cccc(C)c2C)cc(=O)n2c1SCC2c1nc(-c2ccccc2)no1 (racemic) showed an Activity of 91%.

The molecules below were run on Chlamydia trachomatis (assay: (§1) Antibacterial activity against Chlamydia trachomatis 434/Bu serovar L2/ATCC VR-902B in HeLa 229 cells infected with cell lysates from 48 hrs at 1 uM compound treated HeLa 229 cells with Chlamydia trachomatis infection assessed as inhibition of reinfection and measured after 48 hrs post re-infection by DAPI staining based arrayscan automated microscopic method relative to control). Conditions: not given.
Format: functional, organism-based
Procedure, shortened: (§2)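 HeLa 229 cells infected with C. trachomatis L2 EBs at MOI 0.3–0.5; compound added in RPMI 1 h post infection; 44–48 h, then water lysis. 10-fold serial dilutions of lysate reinfect fresh HeLa; 44–46 h, methanol fixed, anti-Chlamydia/FITC antibody plus DAPI stain, IFUs counted by automated microscopy; % IFU versus DMSO control; three independent experiments, duplicates.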
Molecule COc1c(Cc2cccc3ccccc23)cc(=O)n2c1SCC2C(=O)Nc1ccc(C)cc1 (racemic) has an inhibition of 62%. CC(C)Nc1c(Cc2cccc3ccccc23)cc(=O)n2c1SCC2C(=O)Nc1ccccc1 (racemic) was tested, and the inhibition was 25%. Nc1c(Cc2cccc3ccccc23)c(C2CC2)c2n(c1=O)C(C(=O)Nc1ccccc1)CS2 (racemic) gave an inhibition of 94%. For O=C(Nc1ccccc1)C1CSc2c(C3CC3)c(Cc3cccc4ccccc34)cc(=O)n21 (racemic), the inhibition was 67%. Work on Cc1cc(F)cc(NC(=O)C2CSc3c(NS(C)(=O)=O)c(Cc4cccc5ccccc45)cc(=O)n32)c1 (racemic) yielded an inhibition of 6%. COc1c(Cc2cccc(C)c2C)cc(=O)n2c1SCC2C(=O)Nc1ccccc1 (racemic) was tested, and the inhibition was 22%.

The molecules below were run on Chlamydia trachomatis (assay: as §1, with “2.5” for “1”). Conditions: not given.
Format: functional, organism-based
Procedure, shortened: as §2
Work on COc1c(Cc2cccc3ccccc23)cc(=O)n2c1SCC2C(=O)Nc1ccc(C)cc1 (racemic) yielded an inhibition of 94%. Molecule Cc1cccc(NC(=O)C2CSc3c(NS(C)(=O)=O)c(Cc4cccc5ccccc45)cc(=O)n32)c1 (racemic) has an inhibition of -2%. In the case of CC(C)Nc1c(Cc2cccc3ccccc23)cc(=O)n2c1SCC2C(=O)Nc1ccccc1 (racemic), the inhibition is reported as 79%. With COc1c(Cc2cccc(C)c2C)c(N)c(=O)n2c1SCC2C(=O)Nc1cc(C)cc(F)c1 (racemic) the inhibition was 47%. Nc1c(Cc2cccc3ccccc23)c(C2CC2)c2n(c1=O)C(C(=O)Nc1ccccc1)CS2 (racemic) gave an inhibition of 98%. Work on O=C(Nc1ccccc1)C1CSc2c(O)c(Cc3cccc4ccccc34)cc(=O)n21 (racemic) yielded an inhibition of 21%. O=C(Nc1ccccc1)C1CSc2c(C3CC3)c(Cc3cccc4ccccc34)cc(=O)n21 (racemic) showed an inhibition of 87%. With COc1c(Cc2cccc3ccccc23)cc(=O)n2c1SCC2C(=O)Nc1ccccc1 (racemic) the inhibition was 24%. COc1c(Cc2cccc(C)c2C)c(N)c(=O)n2c1SCC2c1nc(-c2ccccc2)no1 (racemic) showed an inhibition of 17%. Work on Cc1cc(F)cc(NC(=O)C2CSc3c(NS(C)(=O)=O)c(Cc4cccc5ccccc45)cc(=O)n32)c1 (racemic) yielded an inhibition of 6%. COc1c(Cc2cccc(C)c2C)cc(=O)n2c1SCC2C(=O)Nc1ccccc1 (racemic) showed an inhibition of 51%. For COc1c(Cc2cccc(C)c2C)c(N)c(=O)n2c1SCC2C(=O)Nc1ccccc1 (racemic), the inhibition was 25%. COc1c(Cc2cccc(C)c2C)cc(=O)n2c1SCC2c1nc(-c2ccccc2)no1 (racemic) showed an inhibition of 1%.
